From PubChem
Rows were chosen to be rich in hits. Some 2.3% of all compounds tested hit in one or more screens of this group.
TRPC6 inh – mouse TRPC6 channel inhibitors, primary screen, cell-based, HEK293, membrane potential dye; Short transient receptor potential channel 6 (Mus musculus), Q61143; ACh-evoked depolarization; hits give low values; B-score at 10 µM; actives 1.1% (n = 310,000); AID 2553, 2010;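 active means B-score under library mean minus 3 SD, initial fluorescence not abnormally high, positive integrated signal ratio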;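 further: B-score derived from integrated fluorescence ratio over the kinetic read; more negative B-score means stronger inhibition of depolarization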
Target sequence (Q61143 whole entry, looked up): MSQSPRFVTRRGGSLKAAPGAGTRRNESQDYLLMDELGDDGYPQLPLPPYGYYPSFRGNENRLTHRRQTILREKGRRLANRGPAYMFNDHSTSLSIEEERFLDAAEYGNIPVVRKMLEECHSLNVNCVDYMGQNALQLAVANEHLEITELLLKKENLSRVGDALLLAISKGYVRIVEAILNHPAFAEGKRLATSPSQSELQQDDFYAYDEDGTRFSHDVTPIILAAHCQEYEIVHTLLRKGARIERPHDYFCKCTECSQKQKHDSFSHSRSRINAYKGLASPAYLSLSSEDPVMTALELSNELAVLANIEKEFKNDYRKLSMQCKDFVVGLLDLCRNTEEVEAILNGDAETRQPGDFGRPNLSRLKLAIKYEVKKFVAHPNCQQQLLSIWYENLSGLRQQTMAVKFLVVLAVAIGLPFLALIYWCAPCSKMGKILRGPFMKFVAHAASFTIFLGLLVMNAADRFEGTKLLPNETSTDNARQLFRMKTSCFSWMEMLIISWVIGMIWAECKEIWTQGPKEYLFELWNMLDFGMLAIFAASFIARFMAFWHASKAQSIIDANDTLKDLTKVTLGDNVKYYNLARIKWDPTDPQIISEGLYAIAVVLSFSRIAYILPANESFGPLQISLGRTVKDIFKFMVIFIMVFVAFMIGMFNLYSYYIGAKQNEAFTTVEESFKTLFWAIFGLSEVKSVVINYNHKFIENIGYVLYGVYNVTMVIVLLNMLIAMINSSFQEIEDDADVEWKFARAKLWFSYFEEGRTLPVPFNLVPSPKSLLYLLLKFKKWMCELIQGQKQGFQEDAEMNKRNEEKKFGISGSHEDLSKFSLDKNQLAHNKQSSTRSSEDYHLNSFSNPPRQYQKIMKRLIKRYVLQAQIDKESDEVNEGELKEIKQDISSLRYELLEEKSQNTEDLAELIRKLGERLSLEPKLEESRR
TRPC4 inh – inhibitors of mouse TRPC4 channel, primary screen, Fluo4 calcium, HEK293 TRPC4beta/mu-opioid cells; AID 2247, 2010; actives 0.39% (n = 300,000); DAMGO-evoked Fluo4 calcium flux; hits give low values; Short transient receptor potential channel 4 (Mus musculus), Q9QUQ5; B-score at 10 µM;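 active means B-score over 3 SD under the library average, no early fluorescence shift, positive overall ratio signal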
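Assay system: HEK293 cells with stable TRPC4beta plus mu-opioid receptor expression. Dosing: single dose. Measured by: Fluo4 Ca2+ flux fluorescence. Also added: DAMGO in two steps, submaximal then maximal. Read-out: B score from integrated Fluo4 fluorescence ratio.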
TRPC4 potent – positive allosteric modulators of TRPC4, primary screen, cell-based, mouse TRPC4beta, HEK293 mu-opioid, Fluo-4 calcium; DAMGO EC20, Fluo-4 Ca2+ flux; hits give high values; B-score at 10 µM; actives 0.42% (n = 310,000);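 active means B-score of calcium response area above 5 SD of library B-scores, with initial fluorescence ratio within 5 SD of library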;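 further: B-score of integrated fluorescence ratio over time as area under calcium response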
TRPC6 act – mouse TRPC6 channel activators, primary screen, cell-based, HEK293, membrane potential dye | actives 0.13% (n = 310,000) | Short transient receptor potential channel 6 (Mus musculus), Q61143 | HEK293-TRPC6 membrane potential dye fluorescence; hits give high values | B-score at 10 µM;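 active means B-score of the integrated fluorescence ratio above library mean plus 3 SD, and starting fluorescence ratio within library mean plus 5 SD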;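 further: higher score means more depolarization so channel activation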
TRPC4 agonist – activators of mouse TRPC4 channel, primary screen, Fluo4 calcium, HEK293 TRPC4beta/mu-opioid cells; Fluo4 calcium fluorescence; hits give high values; B-score at 10 µM; actives 0.49% (n = 310,000); AID 2237, 2010;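 active means B-score above 5 SD of library B-scores, and initial fluorescence ratio not above library mean plus 5 SD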;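 further: positive B-score marks a calcium rise read as TRPC4 activation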
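Assay system: HEK293 stable line with TRPC4beta plus mu-opioid receptor. Times: dye 45 min RT, read 110 s. Measured by: kinetic Fluo4 calcium fluorescence. Measure: B score of integrated ratio. Controls: assay buffer as low control, maximal DAMGO as high control.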
HEK293 MPD ctr – parental HEK293 membrane potential modulation, confirmation, counter-screen for TRPC6 modulator project, cell-based; AID 488924, 2010; membrane potential signal change, % at 10 µM; shares compounds with TRPC6 inh; membrane potential dye fluorescence; actives 51% (n = 2,400);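 active means membrane potential signal moves up or down beyond 5 SD from buffer-only wells, on both duplicate plates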
HEK293 MPD ctr 2 – second counter-screen for TRPC6 modulators: effect in parental HEK293 cells; shares compounds with TRPC6 inh; membrane potential dye fluorescence; after compound, maximal acetylcholine stimulation; inhibition, % at 10 µM; actives 14% (n = 2,400); AID 488926;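 active means membrane potential signal drops by more than 5 SD from the mean control signal, in both duplicate plates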;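 further: plate controls were acetylcholine ECmax control wells for no effect and buffer only wells for full effect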
TRPC4/MOR mod – TRPC4 modulation by TRPC6 hit compounds, confirmation, selectivity assay for TRPC6 modulator project, cell-based, HEK293 TRPC4/mu-opioid, membrane potential dye, mouse. shares compounds with TRPC6 inh. membrane potential fluorescence. percent change from control (negative = decrease, positive = increase), % at 10 µM. actives 69% (n = 2,400);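 active means membrane potential signal moved up or down beyond 5 SD of buffer control wells, in both duplicate plates, actives on both sides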;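 further: plate controls were assay buffer wells for no effect and DAMGO maximal-effect wells for full effect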
TRPC4 ctr inh 2 – second selectivity test of TRPC6 modulators against mouse TRPC4 | actives 55% (n = 2,400) | AID 488928 | HEK293 TRPC4/mu-opioid, membrane potential dye fluorescence; stimulated with maximal-effect DAMGO | shares compounds with TRPC6 inh | inhibition, % at 10 µM;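 active means drop in membrane potential signal beyond 5 SD of the control wells in both duplicate plates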;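 further: TRPC4 counter screen for TRPC6 hits run under conditions tuned for TRPC6 not TRPC4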
TRPC6 inh conf – mouse TRPC6 channel inhibitors, confirmation, HEK293 cells, membrane potential dye, duplicate. shares compounds with TRPC6 inh. ACh-evoked depolarization. inhibition, % at 10 µM. actives 43% (n = 3,300). AID 488960, 2010;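 active means fluorescence ratio falls more than 5 SD below the full-stimulation control mean, in both duplicate runs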;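 further: integrated fluorescence ratio of peak minus minimum over baseline after agonist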
TRPC6 act conf – mouse TRPC6 channel activators, confirmation, HEK293 cells, membrane potential dye, duplicate; shares compounds with TRPC6 inh; HEK293-TRPC6 membrane potential dye fluorescence, FDSS; activation, % at 10 µM; actives 11% (n = 2,800);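 active means ratio signal rise beyond 5 SD above unstimulated control wells' mean, seen in both duplicate runs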;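 further: plate controls were buffer EC0 wells for no effect and acetylcholine ECmax response for full effect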
An asterisk follows results filed as active.

Screening CCN(CC)CCN1C(=O)c2ccccc2NC1c1ccc(Br)cc1 (stereo not drawn) returned TRPC6 inh -6.7*, TRPC4 inh inactive, TRPC4 potent inactive, TRPC6 act inactive, TRPC4 agonist inactive, HEK293 MPD ctr inactive, HEK293 MPD ctr 2 inactive, TRPC4/MOR mod 18%*, TRPC4 ctr inh 2 42%* and TRPC6 inh conf inactive.
`O=C(C1CCCN(Cc2ccccc2F)C1)N1CCCCC1` (stereo not drawn) gave TRPC6 inh inactive, TRPC4 inh inactive, TRPC4 potent inactive, TRPC6 act inactive and TRPC4 agonist inactive.
`CCN(CC)c1ccc(S(=O)(=O)N(CC)CC)cc1NC(=O)C1CCCC1` gave TRPC6 inh -14*, TRPC4 inh inactive, TRPC4 potent inactive, TRPC6 act 21*, TRPC4 agonist inactive, HEK293 MPD ctr 182%*, HEK293 MPD ctr 2 inactive, TRPC4/MOR mod 34%*, TRPC4 ctr inh 2 36%*, TRPC6 inh conf 116%* and TRPC6 act conf 162%*.
For CN1CCc2c(sc(NC(=O)c3ccc(S(=O)(=O)N4CCOCC4)cc3)c2C(N)=O)C1 the results were TRPC6 inh -7.6*, TRPC4 inh inactive, TRPC4 potent inactive, TRPC6 act inactive, TRPC4 agonist inactive, HEK293 MPD ctr -258%*, HEK293 MPD ctr 2 inactive, TRPC4/MOR mod -51%*, TRPC4 ctr inh 2 35%*, TRPC6 inh conf inactive and TRPC6 act conf inactive.
For Cc1cc(C)c(NC(=O)CNC(=O)COC(=O)CNC(=O)c2ccc(Cl)cc2Cl)c(C)c1 the results were TRPC6 inh inactive, TRPC4 inh inactive, TRPC4 potent inactive, TRPC6 act inactive and TRPC4 agonist inactive.
CCCCn1c(=NC(=O)c2ccco2)c(C(=O)OCC)cc2c(=O)n3ccccc3nc21 was read as TRPC6 inh -5.8*, TRPC4 inh inactive, TRPC4 potent inactive, TRPC6 act inactive, TRPC4 agonist inactive, HEK293 MPD ctr inactive, HEK293 MPD ctr 2 inactive, TRPC4/MOR mod inactive, TRPC4 ctr inh 2 inactive, TRPC6 inh conf inactive and TRPC6 act conf inactive.
O=C(Nc1cccnc1)c1cnn2cccnc12 was read as TRPC6 inh -5.2*, TRPC4 inh inactive, TRPC4 potent inactive, TRPC6 act inactive, TRPC4 agonist inactive, HEK293 MPD ctr -96%*, HEK293 MPD ctr 2 inactive, TRPC4/MOR mod -10%*, TRPC4 ctr inh 2 inactive, TRPC6 inh conf inactive and TRPC6 act conf inactive.
Screening O=C(NNC(=O)C12CC3CC(CC(Cl)(C3)C1)C2)c1csc(N2CCOCC2)n1 returned TRPC6 inh inactive, TRPC4 inh inactive, TRPC4 potent inactive, TRPC6 act inactive and TRPC4 agonist inactive.
Nc1c(C(=O)c2ccccc2)sc2nsc(SCCN3CCCC3)c12 was read as TRPC6 inh inactive, TRPC4 inh inactive, TRPC4 potent inactive, TRPC6 act 65*, TRPC4 agonist 86*, HEK293 MPD ctr active, HEK293 MPD ctr 2 inactive, TRPC4/MOR mod 272%*, TRPC4 ctr inh 2 36%*, TRPC6 inh conf inactive and TRPC6 act conf 513%*.
For Cc1cccn2c(=O)c3cc(C(=O)NC4CCCC4)c(=N)n(CC4CCCO4)c3nc12 (stereo not drawn) the results were TRPC6 inh -5.8*, TRPC4 inh inactive, TRPC4 potent inactive, TRPC6 act inactive, TRPC4 agonist inactive, HEK293 MPD ctr inactive, HEK293 MPD ctr 2 inactive, TRPC4/MOR mod inactive, TRPC4 ctr inh 2 32%*, TRPC6 inh conf inactive and TRPC6 act conf inactive.
COC(=O)c1cc(S(=O)(=O)N2CCC(C)CC2)cn1C was read as TRPC6 inh inactive, TRPC4 inh inactive, TRPC4 potent inactive, TRPC6 act inactive and TRPC4 agonist inactive.
`COc1ccc(CNC(=O)CN(Cc2ccc(F)cc2)C(=O)CCC(=O)Nc2nccs2)cc1` gave TRPC6 inh inactive, TRPC4 inh inactive, TRPC4 potent inactive, TRPC6 act inactive and TRPC4 agonist inactive.
